Experimental data as given in PMC8596596 (Journal of Clinical Pharmacology, 2021).
Several values for one entry are separate records, joined by “and”; a condition that tells them apart may be missing. Identical values can stand only once. Like-named read-outs stand apart in the source and are kept apart here. Values belong to the molecule of their own block, whether it stands above or below them.

Tests used:
[1] = Plasma pharmacokinetics, noncompartmental analysis; format: in vivo; details: human, po
How it was run: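 K2-EDTA plasma underwent liquid-liquid extraction and LC-MS/MS: phenyl column, isocratic 0.025% NH4OH in 67% acetonitrile, positive MRM at m/z 312→143, deuterated internal standard. QC levels were 0.300, 1.50 and 8.00 ng/mL. Parameters were obtained by noncompartmental analysis.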

Population PK model = format: in vivo, human; details: oral
How it was run: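 Nonlinear mixed-effects modelling of plasma concentrations after oral 2 and 4 mg in healthy elderly subjects. 1-, 2- and 3-compartment models were explored, with or without absorption lag time and transit compartments. Between-subject and between-occasion variability were added bottom-up (P < .01). Age, sex, weight and BMI were tested as covariates (forward P < .01, backward P < .001). The final model had 2 compartments with linear elimination.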

healthy elderly subjects [2] = assay: Adaptive tracking test; format: in vivo, human; details: for decrease in mean adaptive tracking test performance: vs placebo
How it was run: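 Randomized, double-blind, placebo-controlled 3-way crossover in 12 subjects aged 65–80 years (MMSE ≥28). Single oral doses of 2 or 4 mg test compound or placebo, 1-week washout. Joystick pursuit task: the subject keeps a dot inside a randomly moving circle, whose speed rises with success and falls with failure. Tested twice predose and at 1, 2.5, 4, 7 and 22 h. Mixed-model ANCOVA with baseline covariate; least-squares means versus placebo.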

healthy elderly subjects [3] = assay: N-back task; format: in vivo, human; details: vs placebo
healthy elderly subjects [4] = assay: Visual-verbal learning test; format: in vivo, human; details: 4 mg oral, vs placebo
How it was run: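 A 30-word list was presented. Immediate recall rounds assessed acquisition at 1.5 h postdose, followed by delayed recall and recognition. Subjects received oral 4 mg, 2 mg or placebo in a crossover design; single-occasion test. Analysed by mixed-model ANOVA with treatment and period as fixed factors and subject as random factor, comparing least-squares means with placebo.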

healthy elderly subjects [5] = assay: Pupillometry; format: in vivo, human
How it was run: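 Pupil images were taken with a digital camera and single flash. Pupil and iris diameters were measured horizontally in pixels, and the pupil/[…] diameter ratio was calculated for each eye. Oral 2 mg, 4 mg or placebo in a crossover design in healthy elderly subjects. Measured twice predose and at 1, 2.5, 4, 7 and 22 h. Mixed-model ANCOVA with baseline covariate against placebo.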

healthy elderly subjects [6] = assay: Body sway; format: in vivo, human; details: 22 hours postdose
How it was run: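 Crossover in healthy elderly subjects given oral 2 mg, 4 mg or placebo. Postural stability was measured with a body sway meter recording movement in a single plane over 2 minutes, with movements integrated. Measured twice predose and at 1, 2.5, 4, 7 and 22 h postdose. Analysis used mixed-model ANCOVA with time and treatment factors and the average baseline as covariate.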

healthy elderly subjects [7] = assay: Saccadic and smooth pursuit eye movements; format: in vivo, human
How it was run: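 Subjects followed a horizontally moving target on a screen 58 cm away. The target moved continuously for smooth pursuit and jumped side to side for saccades, and movements were recorded by computer. Oral 2 mg, 4 mg or placebo in a crossover design in healthy elderly subjects; tests predose and at 1, 2.5, 4, 7 and 22 h. Mixed-model ANCOVA with baseline covariate.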

healthy elderly subjects [8] = assay: Mismatch negativity auditory event-related potential; format: in vivo, human; details: vs placebo
How it was run: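 Passive auditory oddball while subjects watched a silent movie. 750 tones were given (600 frequent, 150 deviant), each 150 ms at 75 dB, at a fixed 2 Hz rate. Event-related potential recorded by EEG. Healthy elderly subjects received oral 2 or 4 mg or placebo in a crossover design with repeated postdose sessions. Compared with placebo by mixed-model analysis.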

healthy elderly subjects [9] = assay: Visual analog scales; format: in vivo, human; details: both doses (2 and 4 mg)
How it was run: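 Bond and Lader visual analog scales rated alertness, mood and calmness, and nausea was rated on a 100-mm line. Oral 2 mg, 4 mg or placebo in a crossover design in healthy elderly subjects. Ratings were made repeatedly predose and up to 22 h postdose. Analysed by mixed-model ANCOVA with baseline covariate against placebo.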

healthy elderly subjects [10] = assay: Finger tapping test; format: in vivo, human; details: both doses (2 and 4 mg)
How it was run: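 Finger tapping with the index finger of the dominant hand on a computer space bar, as fast as possible. Each session had 5 trials of 10 s, and mean tapping rate and SD were analysed. Oral 2 mg, 4 mg or placebo in a crossover design; tests predose and at 1, 2.5, 4, 7 and 22 h. Mixed-model ANCOVA with baseline covariate.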

healthy elderly subjects [11] = assay: Safety and tolerability; format: in vivo, human; details: 2 and 4 mg oral
How it was run: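 Safety was monitored through treatment-emergent adverse events, laboratory tests, vital signs and ECG during each period. Randomization gave the 4-mg dose only after the 2-mg study day had been completed. A snack was given within 30 minutes before dosing, and caffeine and nicotine were not allowed. Oral single doses with a 1-week washout.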

healthy elderly subjects [12] = assay: Population PK-PD model; format: in vivo, human
M1 mAChR = details: read-out: equilibrium dissociation constant [Kd] for M1; cited from earlier work
M2 mAChR = details: read-out: equilibrium dissociation constant [Kd] for M2; cited from earlier work
M3 mAChR = details: read-out: equilibrium dissociation constant [Kd] for M3; cited from earlier work
M4 mAChR = details: read-out: equilibrium dissociation constant [Kd] for M4; cited from earlier work
M5 mAChR = details: read-out: equilibrium dissociation constant [Kd] for M5; cited from earlier work
[13] = cited from earlier work
healthy subjects [14] = details: cited from earlier work
healthy subjects [15] = details: cited from earlier work; remark: listed apart in the source

- AUC(0-t) ([1]; 2 mg): 18.4 ng·h/mL
- Cmax ([1]; 2 mg): 3.51 ng/mL
- AUC(0-t) ([1]; 4 mg): 39.5 ng·h/mL
- Cmax ([1]; 4 mg): 7.45 ng/mL
- Tmax ([1]; 4 mg): 2 h
- half-life (Population PK model; human, plasma): 29.5 h
- Absorption rate constant (Population PK model; population PK estimate): 2.73 (BOV = 97.7%) /hour
- Clearance (Population PK model; population PK estimate): 78.06 (IIV = 172%, BOV = 12%) L/h/F
- Lag time (Population PK model; population PK estimate): 0.54 (BOV = 75%) hours
- Volume of distribution—central (Population PK model; population PK estimate): 491.40 (IIV = 79.5%) L/F
- VAS nausea scores, change (healthy elderly subjects [9]): No significant changes
Structure (SMILES): OC(CCN1CCCCC1)(c1ccccc1)C1CC2C=CC1C2 (centres unmarked) [biperiden]
- decrease in mean adaptive tracking test performance (healthy elderly subjects [2]; 2 mg oral): 1.36 percentage point
- adaptive tracking, change compared with placebo (healthy elderly subjects [2]; 4 mg oral): −2.1 percentage point
- decrease in mean adaptive tracking test performance (healthy elderly subjects [2]; 4 mg oral): 2.10 percentage point and 2.1 percentage point
- n-back reaction time and accuracy, change (healthy elderly subjects [3]; 2 mg oral): No significant change
- n-back 0-back condition reaction time, mean difference (healthy elderly subjects [3]; 4 mg oral): 37.2 milliseconds
- n-back 1-back condition reaction time, mean difference (healthy elderly subjects [3]; 4 mg oral): 49.9 milliseconds
- n-back 2-back condition accuracy, decrease (healthy elderly subjects [3]; 4 mg oral): 0.06
- n-back task reaction time increase (healthy elderly subjects [3]; 4 mg oral): ≤ 50 millisecond
- VVLT second immediate recall round, fewer words recalled (healthy elderly subjects [4]): 2.5 words
- VVLT third immediate recall round, fewer words recalled (healthy elderly subjects [4]): 2.9 words
- pupil/iris ratio left eye, mean difference (healthy elderly subjects [5]; 4 mg oral, vs placebo): 0.065
- pupil/iris ratio right eye, mean difference (healthy elderly subjects [5]; 4 mg oral, vs placebo): 0.07341
- pupil/iris ratio in both eyes, recovery (healthy elderly subjects [5]; 22 hours postdose): not normalized 22 hours postdose
- body sway, recovery (healthy elderly subjects [6]): not normalized 22 hours postdose
- smooth pursuit, effect (healthy elderly subjects [7]; 2 mg oral, vs placebo): No significant effect
- smooth pursuit decrease (healthy elderly subjects [7]; 4 mg oral, vs placebo): 3.55 percentage point
- saccadic inaccuracy, peak velocity, or reaction time, effect (healthy elderly subjects [7]; both doses (2 and 4 mg) vs placebo): No significant effects
- MMN latency at Fz, increase (healthy elderly subjects [8]; 2 mg oral): 12.1 milliseconds
- MMN latency at Fz, increase (healthy elderly subjects [8]; 4 mg oral): 13.9 milliseconds
- VAS Bond and Lader subscales of mood, alertness, and calmness, change (healthy elderly subjects [9]): No significant changes
- tapping-test performance, change (healthy elderly subjects [10]): No significant changes
- tolerability (healthy elderly subjects [11]): well tolerated
- tolerability (healthy elderly subjects [11]; listed as Biperiden): very well tolerated
- adaptive tracking, linear concentration-effect slope (healthy elderly subjects [12]): −0.98 percentage point/ng/mL
- n-back 0-back accuracy measure, drug effect (healthy elderly subjects [12]): No significant effect
- n-back 0-back reaction time, Emax (healthy elderly subjects [12]): 288.5 milliseconds
- n-back 0-back reaction time, Hill coefficient (healthy elderly subjects [12]): 2.25
- n-back 1-back accuracy measure, linear drug effect slope (healthy elderly subjects [12]): -0.011 ng⁻¹ mL⁻¹
- n-back 1-back reaction time, linear drug effect slope (healthy elderly subjects [12]): 16.18 ms/ng/mL
- n-back 2-back reaction time, linear drug effect slope (healthy elderly subjects [12]): 11.08 ms/ng/mL
- Kd (M1 mAChR): 0.48 ± 0.02 nM
- Kd (M2 mAChR): 6.3 ± 0.5 nM
- Kd (M3 mAChR): 3.9 ± 0.1 nM
- Kd (M4 mAChR): 2.4 ± 0.03 nM
- Kd (M5 mAChR): 6.3 ± 0.1 nM
- bioavailability ([13]; assumed, oral ref 18): approximately 33%
- Tmax ([13]; postdose, as stated for previous studies): approximately 1 hour

Structure (SMILES): NC(=O)C(c1ccccc1)(c1ccccc1)[C@@H]1CCN(CCc2ccc3c(c2)CCO3)C1 [darifenacin]
- effect on body sway (healthy subjects [14]): increase body sway

Structure (SMILES): CN1[C@@H]2C[C@@H](OC(=O)[C@H](CO)c3ccccc3)C[C@H]1[C@@H]1O[C@@H]12 [scopolamine]
- peak saccadic velocity, effect (healthy subjects [15]): concentration‐related decrease
